Test results taken from ChEMBL document CHEMBL1128413, “The serotonin 5-HT4 receptor. 1. Design of a new class of agonists and receptor map of the agonist recognition site” (J Med Chem, 1995).

Assays:
[1] = biological target: T1, Alpha-1A adrenergic receptor (Bos taurus) (UniProt P18130); assay: Binding affinity was evaluated by Alpha-1 adrenergic receptor in calf cortex by displacing prazosin
T1 sequence (whole entry): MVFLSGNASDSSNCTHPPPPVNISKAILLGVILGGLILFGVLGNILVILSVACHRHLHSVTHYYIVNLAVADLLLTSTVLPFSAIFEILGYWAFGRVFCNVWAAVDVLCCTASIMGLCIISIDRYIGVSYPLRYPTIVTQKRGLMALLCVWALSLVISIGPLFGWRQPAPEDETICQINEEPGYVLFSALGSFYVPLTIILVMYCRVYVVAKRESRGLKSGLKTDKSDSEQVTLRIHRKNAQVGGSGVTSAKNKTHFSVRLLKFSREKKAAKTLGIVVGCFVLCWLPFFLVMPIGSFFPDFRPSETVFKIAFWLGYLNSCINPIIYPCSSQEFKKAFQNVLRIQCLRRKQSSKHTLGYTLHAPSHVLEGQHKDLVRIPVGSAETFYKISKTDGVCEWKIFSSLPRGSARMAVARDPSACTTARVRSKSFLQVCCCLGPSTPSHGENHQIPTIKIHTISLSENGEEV
Procedure, shortened: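 Radioligand displacement with [3H]prazosin on calf cortex membranes; Ki reported.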

[2] = biological target: 5-hydroxytryptamine receptor 4 (Cavia porcellus) (UniProt O70528); assay: 5-hydroxytryptamine 4 receptor agonist activity in the guinea pig ileum assay; assay type: functional, tissue-based
Sequence of 5-hydroxytryptamine receptor 4 (Cavia porcellus) (O70528 whole entry): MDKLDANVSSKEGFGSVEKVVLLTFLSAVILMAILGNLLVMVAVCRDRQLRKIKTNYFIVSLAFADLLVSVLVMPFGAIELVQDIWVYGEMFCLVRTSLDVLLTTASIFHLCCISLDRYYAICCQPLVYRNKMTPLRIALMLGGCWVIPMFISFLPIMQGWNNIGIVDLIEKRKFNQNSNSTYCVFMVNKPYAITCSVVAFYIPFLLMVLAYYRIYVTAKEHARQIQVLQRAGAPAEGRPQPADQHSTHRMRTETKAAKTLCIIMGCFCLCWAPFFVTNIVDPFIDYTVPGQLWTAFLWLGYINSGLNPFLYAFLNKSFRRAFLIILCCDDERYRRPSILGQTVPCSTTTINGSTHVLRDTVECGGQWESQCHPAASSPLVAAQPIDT
Procedure, shortened: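 Guinea pig ileum longitudinal muscle strips in tyrode solution with 0.1 μM methysergide. Twitch contractions (2–3 s) evoked by field stimulation with square-wave pulses (0.1 Hz, 2 ms) via platinum electrodes. Once a stable submaximal response is reached, noncumulative concentration–response curves are built for enhancement of twitch. Readouts are pD2 and efficacy relative to 5-HT.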

[3] = biological target: 5-hydroxytryptamine receptor 2A (Rattus norvegicus) (UniProt P14842); assay: Binding affinity was evaluated by 5-hydroxytryptamine 2A receptor […] in the rat cortex by displacing ketanserin
Sequence of 5-hydroxytryptamine receptor 2A (Rattus norvegicus) (P14842 whole entry): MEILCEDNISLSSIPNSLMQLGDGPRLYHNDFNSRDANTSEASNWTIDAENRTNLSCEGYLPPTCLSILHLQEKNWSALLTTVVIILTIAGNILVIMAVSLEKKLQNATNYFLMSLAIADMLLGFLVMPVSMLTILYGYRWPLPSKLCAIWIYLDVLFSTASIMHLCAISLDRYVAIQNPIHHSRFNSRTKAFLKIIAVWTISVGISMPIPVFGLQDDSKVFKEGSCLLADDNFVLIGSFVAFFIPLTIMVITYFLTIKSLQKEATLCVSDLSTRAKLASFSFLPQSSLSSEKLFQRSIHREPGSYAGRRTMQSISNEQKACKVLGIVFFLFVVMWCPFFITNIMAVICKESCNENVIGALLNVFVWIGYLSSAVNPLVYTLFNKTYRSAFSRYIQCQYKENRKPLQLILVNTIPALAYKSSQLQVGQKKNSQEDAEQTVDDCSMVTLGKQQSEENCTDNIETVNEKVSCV
Procedure, shortened: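 Radioligand displacement with [3H]ketanserin on rat cortex membranes; Ki reported.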

[4] = biological target: 5-hydroxytryptamine receptor 4 (Cavia porcellus) (UniProt O70528); assay: Compound was evaluated for the relative potency with respect to serotonin against 5-hydroxytryptamine 4 receptor; assay type: functional
[5] = tested on: 5-HT1A receptor (Sus scrofa); assay: Binding affinity was evaluated by 5-hydroxytryptamine 1A receptor […] in the pig cortex by displacing 8-OH-DPAT
[6] = biological target: Serotonin 3 (5-HT3) receptor (Homo sapiens) (UniProt P46098+A5X5Y0+O95264+Q70Z44+Q8WXA8); assay: 5-hydroxytryptamine 3 receptor agonism in the guinea pig ileum by functional 5-HT3 receptor assay; assay type: tissue-based; conditions: Cavia porcellus, target entry is the homologue from another species
Procedure, shortened: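 Guinea pig ileum in tyrode solution containing 0.1 μM methysergide. 5-HT3 receptor-mediated contractions recorded isotonically; concentration–response curves built noncumulatively.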

[7] = biological target: D(2) dopamine receptor (Bos taurus) (UniProt P20288); assay: Binding affinity was evaluated by Dopamine receptor D2 binding in the calf striatum by displacing spiperone; assay type: tissue-based
Sequence of D(2) dopamine receptor (Bos taurus) (P20288 whole entry): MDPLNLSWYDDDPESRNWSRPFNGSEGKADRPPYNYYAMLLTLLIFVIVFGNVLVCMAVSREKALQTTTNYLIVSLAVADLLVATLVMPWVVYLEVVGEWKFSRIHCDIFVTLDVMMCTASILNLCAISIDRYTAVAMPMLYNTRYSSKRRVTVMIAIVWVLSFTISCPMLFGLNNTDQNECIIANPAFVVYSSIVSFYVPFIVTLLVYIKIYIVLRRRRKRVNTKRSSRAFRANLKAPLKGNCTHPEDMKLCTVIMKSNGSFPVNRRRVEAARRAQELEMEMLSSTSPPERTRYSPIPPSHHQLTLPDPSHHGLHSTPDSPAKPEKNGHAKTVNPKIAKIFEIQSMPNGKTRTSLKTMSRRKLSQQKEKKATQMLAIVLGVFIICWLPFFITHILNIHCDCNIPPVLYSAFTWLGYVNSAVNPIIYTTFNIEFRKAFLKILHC
Procedure, shortened: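 Radioligand displacement with [3H]spiperone on calf striatum membranes; Ki reported.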

[8] = biological target: D(1A) dopamine receptor (Bos taurus) (UniProt Q95136); assay: Binding affinity was evaluated by dopamine receptor D1 […] in the calf striatum by displacing SCH 23390; assay type: tissue-based
Sequence of D(1A) dopamine receptor (Bos taurus) (Q95136 whole entry): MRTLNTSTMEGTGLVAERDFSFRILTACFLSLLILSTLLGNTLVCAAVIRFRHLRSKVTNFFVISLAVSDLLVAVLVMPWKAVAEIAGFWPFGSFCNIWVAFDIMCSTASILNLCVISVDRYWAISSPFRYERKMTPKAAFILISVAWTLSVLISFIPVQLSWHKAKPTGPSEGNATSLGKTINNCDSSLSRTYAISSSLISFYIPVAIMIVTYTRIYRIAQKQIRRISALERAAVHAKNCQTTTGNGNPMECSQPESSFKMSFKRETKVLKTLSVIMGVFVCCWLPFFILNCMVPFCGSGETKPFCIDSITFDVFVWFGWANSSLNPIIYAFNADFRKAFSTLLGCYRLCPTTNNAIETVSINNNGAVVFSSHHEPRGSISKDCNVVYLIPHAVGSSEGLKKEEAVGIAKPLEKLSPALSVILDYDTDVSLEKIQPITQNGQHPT
Procedure, shortened: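 Radioligand displacement with [3H]SCH 23390 on calf striatum membranes; Ki reported.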

[9] = biological target: T2, Serotonin 3 receptor (5HT3) (Mus musculus) (UniProt Q9JHJ5+P23979)
[10] = biological target: D(1A) dopamine receptor (Bos taurus) (UniProt Q95136); conditions: Striatum
[11] = biological target: T3, Serotonin 3 receptor (5HT3) (Mus musculus, UniProt Q9JHJ5+P23979); assay: Compound was evaluated for the binding affinity at 5- HT3 receptor subtype; assay type: protein assay
T3 sequence (Q9JHJ5 whole entry): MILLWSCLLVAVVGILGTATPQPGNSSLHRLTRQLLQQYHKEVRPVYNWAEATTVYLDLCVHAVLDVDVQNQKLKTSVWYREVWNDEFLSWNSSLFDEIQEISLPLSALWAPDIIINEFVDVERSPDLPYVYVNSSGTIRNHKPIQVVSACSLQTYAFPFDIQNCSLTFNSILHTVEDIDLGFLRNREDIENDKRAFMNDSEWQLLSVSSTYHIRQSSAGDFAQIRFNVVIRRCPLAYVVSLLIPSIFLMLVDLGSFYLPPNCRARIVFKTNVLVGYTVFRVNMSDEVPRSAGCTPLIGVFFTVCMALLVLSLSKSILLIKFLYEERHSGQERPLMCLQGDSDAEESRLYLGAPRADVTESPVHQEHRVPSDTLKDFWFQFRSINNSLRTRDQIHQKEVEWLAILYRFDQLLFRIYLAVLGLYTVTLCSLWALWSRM
T3 sequence (P23979 whole entry): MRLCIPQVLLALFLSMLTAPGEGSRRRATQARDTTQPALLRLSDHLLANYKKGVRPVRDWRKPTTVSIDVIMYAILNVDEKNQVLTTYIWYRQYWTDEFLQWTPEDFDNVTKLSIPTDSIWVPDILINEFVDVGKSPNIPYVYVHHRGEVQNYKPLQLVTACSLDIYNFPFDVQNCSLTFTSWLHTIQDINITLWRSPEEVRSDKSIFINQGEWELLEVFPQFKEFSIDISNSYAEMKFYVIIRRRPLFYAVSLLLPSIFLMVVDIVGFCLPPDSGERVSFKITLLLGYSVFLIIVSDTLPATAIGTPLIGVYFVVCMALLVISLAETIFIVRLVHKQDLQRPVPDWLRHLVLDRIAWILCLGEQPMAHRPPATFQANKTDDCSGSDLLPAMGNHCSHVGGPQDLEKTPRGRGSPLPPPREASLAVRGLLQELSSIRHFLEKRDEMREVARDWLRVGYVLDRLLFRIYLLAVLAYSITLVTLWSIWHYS
Procedure, shortened: (§1)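 Radioligand binding to native tissue membranes. Each receptor used its own tissue and [³H]radioligand: 5-HT2A in rat cortex with [³H]ketanserin, 5-HT3 in mouse N1E-115 cells with [³H]tropisetron, α1 in calf cortex with [³H]prazosin, and D2 in calf striatum with [³H]spiperone. Affinity is reported as Ki.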

[12] = biological target: D(2) dopamine receptor (Bos taurus, UniProt P20288); assay: Compound was evaluated for the binding affinity at Dopamine receptor D2; procedure, shortened: as §1
Sequence of D(2) dopamine receptor (P20288 whole entry): as the sequence (P20288 whole entry) above

[13] = biological target: T2, Serotonin 3 receptor (5HT3) (Mus musculus); remark: listed apart in the source

Row | SMILES | pKD [1] | pD2 [2] | pKD [3] | Potency relative to serotonin [4] | pKD [5] | pD2 [6] | pKD [7] | pKD [8] | pKD [9] | pKD [10] | Ki [11] [nM] | Ki [12] [nM] | pKD [13]
1 | N=C(N)N/N=C/c1c[nH]c2ccc(O)cc12 | < 5.5 | 8.8 | 6.6 | 1.5 | 7.2 | < 5 | < 5 | 5.4 |  |  |  |  | 
2 | COc1cc(N)c(Cl)cc1C(=O)N[C@H]1CN2CCC1CC2 | < 5 | 6.8 | < 5 | 1.9 |  |  | < 5 |  | 9.5 | < 5 |  |  | 
3 | COc1cc(N)c(Cl)cc1C(=O)N[C@H]1CCN(CCCOc2ccc(F)cc2)C[C@H]1OC |  | 6 |  | 0.7 |  |  | 6.5 |  | 7.2 | 5.2 |  |  | 
4 | NCCc1c[nH]c2ccc(O)cc12 |  | 8.4 |  | 1 |  |  |  |  |  |  |  |  | 
5 | CCN(CC)CCNC(=O)c1cc(Cl)c(N)cc1OC [METOCLOPRAMIDE] | < 5 | 5.6 | 5.4 | 1 |  |  | 7.1 |  |  | < 5 | 200 | 80 | 6.7
